# From the M2OR odorant receptor database
# Biological target: T1, OR2T4 (Homo sapiens) (UniProt Q8NH00)
# T1 sequence (whole entry): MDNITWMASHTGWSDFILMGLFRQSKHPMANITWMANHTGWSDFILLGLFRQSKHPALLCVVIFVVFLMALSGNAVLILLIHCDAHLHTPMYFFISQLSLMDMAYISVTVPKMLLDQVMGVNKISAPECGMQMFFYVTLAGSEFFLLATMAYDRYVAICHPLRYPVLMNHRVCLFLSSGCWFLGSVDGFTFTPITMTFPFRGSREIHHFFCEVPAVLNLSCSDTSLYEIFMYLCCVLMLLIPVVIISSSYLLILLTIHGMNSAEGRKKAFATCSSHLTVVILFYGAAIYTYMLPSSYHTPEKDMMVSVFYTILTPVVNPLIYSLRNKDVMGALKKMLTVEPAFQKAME
# Settings: stereoisomer not certain
# In short: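 Each receptor–molecule pair is labelled responsive or non-responsive (inactive) according to whether the original authors judged the measured signal statistically different from baseline. The data were taken from the main text and supplementary material of published papers and checked for typos and inconsistencies. Assay methods differed by source, with transient luciferase assays in mammalian cell lines being common.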
# 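Also: active if original authors judged signal statistically different from baseline.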
row,SMILES,odorant receptor agonist call
1,CCCCCCCCCCCCCCCCCC(=O)[O-].[H+],inactive
2,CCCO,inactive
3,CC(O)C(=O)[O-].[H+] (stereo not given),inactive
4,CCCCCCCCCC(=O)OC,inactive
5,CCCCCCCCCCCCCCC(=O)O,inactive
6,CCCCCCCCCCCCCCCCCC(=O)OCC,inactive
7,COc1ccc2[nH]cc(CCNC(C)=O)c2c1,inactive
8,CCCCCCCCCCCCCCCC(=O)[O-].[H+],inactive
9,CC(C)=CCCC(C)=CCCC(C)=CCO,inactive
10,CCCCCCCCCCCCCCCCCC(=O)OC,inactive
11,CCCCCCCC(=O)OC,inactive
12,CCCCCCCCCCCC(=O)O,inactive
13,CCC(C)CO (stereo not given),inactive
14,CC(C=O)Cc1ccc(C(C)(C)C)cc1 (stereo not given),active
15,C=C(C)C1CC=C(C)CC1 (stereo not given),inactive
16,Cc1cccc(C)c1C,inactive
17,CCC(=O)O,inactive
18,CCCCC(=O)C(C)=O,inactive

row,SMILES,odorant receptor agonist call
1,CCCCCCCC(=O)OCC,inactive
2,CC(C)(C)c1ccccc1,inactive
3,CC(=O)O,inactive
4,CCCCCCCCCCCCCC(=O)O,inactive
5,O=c1ccc2ccccc2o1,inactive
6,CCCCCCCCCCCCO,inactive
7,CCCCCCCC(=O)[O-].[H+],inactive
8,CCCCOCC(C)O (stereo not given),inactive
9,CCCCCCCCO,inactive
10,CCCCCCCCCCCCCC(=O)OCC,inactive
11,CCCCCCCCCCCCCC(=O)OC,inactive
12,CCCCCCCCCCCC(=O)OC,inactive
13,CCCC(=O)CC,inactive
14,Cc1cnc(C)cn1,inactive
15,CCCCCCCCCCCCCCCC(=O)OCC,inactive
16,CCCCCCCCCCCC(=O)OCC,inactive
17,CCCCCCCCCCCCCCCC(=O)OC,inactive
